Source: ChEMBL document CHEMBL3259704, “Second generation steroidal 4-aminoquinolines are potent, dual-target inhibitors of the botulinum neurotoxin serotype A metalloprotease and P. falciparum malaria” (J Med Chem, 2014)
pIC50: −log10 of the molar value.

Key:
[1] = molecular target: Botulinum neurotoxin type A (Clostridium botulinum) (UniProt P0DPI0); assay: Inhibition of Clostridium botulinum recombinant BoNT/A light chain using N-terminal acetylated, C-terminal aminated SNAP-25 (187-203) as substrate at 20 uM by reverse-phase HPLC analysis
Summary of the method: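 Recombinant BoNT/A LC with SNAP-25 187–203 peptide substrate in 40 mM HEPES–0.05% Tween, pH 7.3, with 0.5 mg/mL BSA and 50 μM excess Zn, at 37 °C. Quenched with TFA; reverse-phase HPLC product/substrate peak areas give percent inhibition, run in duplicate.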

[2] = Selectivity index, ratio of IC50 for human HepG2 cells to IC50 for CQ, MFQ-susceptible Plasmodium falciparum D6 clone Sierra 1/UNC isolate; format: toxicity, cell-based; details: read-out: Ratio IC50
Plasmodium falciparum [3] = assay: Antimalarial activity against CQ, MFQ-susceptible Plasmodium falciparum D6 clone Sierra 1/UNC isolate assessed as inhibition of parasite proliferation by MSF assay; format: functional, organism-based
Summary of the method: (§1)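 SYBR Green I fluorescence (MSF) microtiter drug-sensitivity assay: malarial DNA content is the measure of in vitro parasite proliferation. Resistance index is the IC90 ratio of the resistant strain to D6.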

Plasmodium falciparum [4] = assay: Antimalarial activity against CQ, MFQ-resistant Plasmodium falciparum TM91C235 clone Southeast asian isolate assessed as inhibition of parasite proliferation by MSF assay; format: functional, organism-based; summary of the method: as §1
Plasmodium falciparum [5] = assay: Antimalarial activity against CQ-resistant, MFQ-susceptible Plasmodium falciparum W2 clone Indochina 1 isolate assessed as inhibition of parasite proliferation by MSF assay; format: functional, organism-based; summary of the method: as §1
[6] = Selectivity index, ratio of IC50 for human HepG2 cells to IC50 for CQ, MFQ-resistant Plasmodium falciparum TM91C235 clone Southeast asian isolate; format: toxicity, cell-based; details: read-out: Ratio IC50
[7] = molecular target: Botulinum neurotoxin type A (Clostridium botulinum, UniProt P0DPI0); assay: Inhibition of Clostridium botulinum recombinant BoNT/A light chain using N-terminal acetylated, C-terminal aminated SNAP-25 (187-203) as substrate by reverse-phase HPLC analysis
Summary of the method: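 Same HPLC LC cleavage assay (pH 7.3 HEPES/Tween, BSA, excess Zn, 37 °C). […] Ki comes from velocity versus substrate at several inhibitor levels, globally fit to a competitive model.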

PBMC = assay: Cytotoxicity against human PBMC assessed as inhibition of cell survival after 72 hrs; format: cell-based
Summary of the method: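 PBMC from heparinized healthy-donor blood (Histopaque) in RPMI-1640 with 10% FCS and PHA stimulation, 200 000 cells/well, with compounds in DMSO, 72 h at 37 °C, 6% CO2.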

Liver = assay: Half life in mouse liver microsomes; format: ADME; details: microsomes
Liver microsome = assay: Half life in human liver microsomes; format: ADME; details: microsomes
[8] = Selectivity index, ratio of IC50 for human HepG2 cells to IC50 for CQ-resistant, MFQ-susceptible Plasmodium falciparum W2 clone Indochina 1 isolate; format: toxicity, cell-based; details: read-out: Ratio IC50
Plasmodium falciparum [9] = assay: Resistance index, ratio of IC90 for CQ-resistant, MFQ-susceptible Plasmodium falciparum W2 clone Indochina 1 isolate to IC90 for CQ, MFQ-susceptible Plasmodium falciparum D6 clone Sierra 1/UNC isolate; format: functional; summary of the method: as §1
HepG2 = assay: Cytotoxicity against human HepG2 cells assessed as cell viability after 48 hrs by MTT assay; format: cell-based; details: HepG2, 48 h
Plasmodium falciparum [10] = assay: Resistance index, ratio of IC90 for CQ, MFQ-resistant Plasmodium falciparum TM91C235 clone Southeast asian isolate to IC90 for CQ, MFQ-susceptible Plasmodium falciparum D6 clone Sierra 1/UNC isolate; format: functional; summary of the method: as §1

Botulinum neurotoxin type A, sequence (P0DPI0 2-448 limits assumed): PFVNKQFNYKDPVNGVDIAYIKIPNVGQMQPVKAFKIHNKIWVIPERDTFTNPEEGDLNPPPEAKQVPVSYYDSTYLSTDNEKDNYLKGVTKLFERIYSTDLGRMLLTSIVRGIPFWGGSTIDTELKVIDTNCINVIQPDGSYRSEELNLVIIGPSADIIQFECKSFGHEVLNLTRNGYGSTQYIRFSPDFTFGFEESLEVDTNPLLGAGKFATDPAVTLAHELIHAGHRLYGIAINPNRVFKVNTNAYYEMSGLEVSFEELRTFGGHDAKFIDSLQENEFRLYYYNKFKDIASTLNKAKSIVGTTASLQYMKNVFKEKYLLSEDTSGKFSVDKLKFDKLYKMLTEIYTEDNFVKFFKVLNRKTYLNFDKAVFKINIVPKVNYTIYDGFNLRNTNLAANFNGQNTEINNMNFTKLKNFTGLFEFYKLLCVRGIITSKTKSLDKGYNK
Botulinum neurotoxin type A (Clostridium botulinum), sequence (P0DPI0 2-448 limits assumed): as above

Structure (SMILES)	inhibition [1] [%]	selectivity ratio [2]	pIC50 (Plasmodium falciparum [3])	IC90 (Plasmodium falciparum [3]) [nM]	pIC50 (Plasmodium falciparum [4])	IC90 (Plasmodium falciparum [4]) [nM]	pIC50 (Plasmodium falciparum [5])	IC90 (Plasmodium falciparum [5]) [nM]	selectivity ratio [6]	pIC50 [7]	pIC50 (PBMC)	t1/2 (Liver) [min]	t1/2 (Liver microsome) [min]	selectivity ratio [8]	Ratio (Plasmodium falciparum [9])	pIC50 (HepG2)	Ratio (Plasmodium falciparum [10])
CC(=O)O[C@H]1C[C@H]2[C@@H]([C@H](OC(C)=O)C[C@@H]3CC(=O)CC[C@@]32C)[C@@H]2CC[C@H]([C@H](C)CCCNCCCNc3ccnc4cc(Cl)ccc34)[C@@]12C	72.9	182	8.21	10	8.04	18.1	8.16	12.1	121	5.63	5.58	6	14	161	1.21	5.95	1.81
CC(=O)O[C@H]1C[C@H]2[C@@H]([C@H](OC(C)=O)C[C@@H]3CC(=O)CC[C@@]32C)[C@@H]2CC[C@H]([C@H](C)CCCNCCNc3ccnc4cc(Cl)ccc34)[C@@]12C	67.1	571	8.47	4.56	7.75	36.8	8.19	14.1	109	5.24	4.28	13	6	299	3.09	5.71	8.06
CC(=O)O[C@H]1C[C@H]2[C@@H]([C@H](OC(C)=O)C[C@@H]3C[C@H](NS(C)(=O)=O)CC[C@@]32C)[C@@H]2CC[C@H]([C@H](C)CCCNCCCNc3ccnc4cc(Cl)ccc34)[C@@]12C	72.9	119	7.43	74.7	7.52	56.2	7.46	96.4	147	5.49	–	47	11	130	1.29	5.35	0.75
CC(=O)O[C@H]1C[C@H]2[C@@H]([C@H](OC(C)=O)C[C@@H]3C[C@H](NS(C)(=O)=O)CC[C@@]32C)[C@@H]2CC[C@H]([C@H](C)CCCN(C)CCNc3ccnc4cc(Cl)ccc34)[C@@]12C	33.8	2710	8.27	10.2	8.18	12.6	7.92	16.8	2200	4.60	–	47	14	1190	1.65	4.84	1.24
CC(=O)O[C@H]1C[C@H]2[C@@H]([C@H](OC(C)=O)C[C@@H]3C[C@H](O)CC[C@@]32C)[C@@H]2CC[C@H]([C@H](C)CCCNCCNc3ccnc4cc(Cl)ccc34)[C@@]12C	69.4	938	8.54	5.13	8.17	13.3	–	10.7	407	5.33	5.55	30	7	415	2.08	5.56	2.58
